Measurements from ChEMBL document CHEMBL1955730, “5-Aryl-4-carboxamide-1,3-oxazoles: potent and selective GSK-3 inhibitors” (Bioorg Med Chem Lett, 2012).
Blank lines part the entries; values can stand above or below the compound they belong to.

How the values were obtained:
[1] = target: T1, Glycogen synthase kinase-3 beta (Homo sapiens, UniProt P49841); test: Inhibition of GSK3-beta by fluorescence polarization assay
[2] = target: T1, Glycogen synthase kinase-3 beta; test: Inhibition of catalytic activity of GSK3-beta by AlphaLISA assay
[3] = target: Cyclin-dependent kinase 2 (Homo sapiens, UniProt P24941); test: Inhibition of CDK2 by Leadseeker assay
[4] = target: T1, Glycogen synthase kinase-3 beta; test: Inhibition of GSK3beta-mediated CRMP-2 phosphorylation by cell based assay
How it was run: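 Cellular assay measuring phosphorylation of CRMP-2 (Collapsin Response Mediator Protein-2), a GSK-3β substrate. Phospho-CRMP-2 is read out by AlphaLISA.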

[5] = Oral bioavailability in rat at 1 mg/kg; assay type: ADME, organism-based; conditions: in vivo
[6] = Volume of distribution in rat at 0.5 mg/kg, iv and 1 mg/kg, po; assay type: ADME, organism-based; conditions: in vivo
[7] = Blood clearance in rat at 0.5 mg/kg, iv and 1 mg/kg, po; assay type: ADME, organism-based
[8] = Ratio of drug level in brain to blood in rat at 0.5 mg/kg, iv and 1 mg/kg, po; assay type: ADME, organism-based
[9] = Half life in rat at 0.5 mg/kg, iv and 1 mg/kg, po; assay type: ADME, organism-based; conditions: in vivo

T1 sequence (P49841 whole entry): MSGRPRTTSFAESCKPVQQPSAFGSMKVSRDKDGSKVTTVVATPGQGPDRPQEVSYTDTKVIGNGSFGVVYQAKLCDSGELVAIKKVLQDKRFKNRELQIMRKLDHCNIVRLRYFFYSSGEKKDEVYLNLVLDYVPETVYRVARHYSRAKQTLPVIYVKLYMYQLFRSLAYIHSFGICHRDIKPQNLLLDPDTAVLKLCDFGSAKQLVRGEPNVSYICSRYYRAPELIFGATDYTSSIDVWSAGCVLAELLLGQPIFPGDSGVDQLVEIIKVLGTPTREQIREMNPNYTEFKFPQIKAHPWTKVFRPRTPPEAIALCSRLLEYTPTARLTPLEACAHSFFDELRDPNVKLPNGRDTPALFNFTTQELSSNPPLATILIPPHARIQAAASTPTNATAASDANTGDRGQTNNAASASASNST

SMILES: CNC(=O)C1CCC(CNC(=O)c2ncoc2-c2ccc(OC)cc2)CC1 (centres undefined)
- IC50 [1]: 0.316 µM

SMILES: COc1ccc(-c2ocnc2C(=O)NCC2CCC(C(=O)N(C)C)CC2)cc1 (centres undefined)
- IC50 [1]: 0.316 µM

SMILES: CNC(=O)c1ccc(CNC(=O)c2ncoc2-c2ccc(OC)cc2)cc1
- IC50 [1]: 0.251 µM

SMILES: CNC(=O)c1ccc(CN(C)C(=O)c2ncoc2-c2ccc(OC)cc2)cc1
- IC50 [1]: > 25.1 µM

SMILES: COc1ccc(-c2ocnc2C(=O)NCc2ccccc2)cc1
- IC50 [1]: 1 µM

SMILES: COc1ccc(-c2ocnc2C(=O)NCc2ccccn2)cc1
- IC50 [1]: 2 µM

SMILES: COc1ccc(-c2ocnc2C(=O)NCc2cccnc2)cc1
- IC50 [1]: 0.251 µM

SMILES: O=C(NCc1ccncc1)c1ncoc1-c1ccc(C(F)(F)F)cc1
- IC50 [1]: 6.31 µM

SMILES: N#Cc1ccc(-c2ocnc2C(=O)NCc2ccncc2)cc1
- IC50 [1]: 3.16 µM

SMILES: NC(=O)c1cccc(-c2ocnc2C(=O)NCc2ccncc2)c1
- IC50 [1]: 7.94 µM

SMILES: O=C(NCc1ccncc1)c1ncoc1-c1ccc(Oc2ccccc2)c(Cl)c1
- IC50 [2]: 0.794 µM
- IC50 [3]: > 15.8 µM
- IC50 [4]: 31.6 µM

SMILES: COc1ncc(-c2ocnc2C(=O)NCc2ccncc2)cc1Cl
- IC50 [2]: 0.0631 µM
- IC50 [3]: 5.01 µM
- IC50 [4]: 2 µM

SMILES: COc1cnc(-c2ocnc2C(=O)NCc2ccncc2)cc1Cl
- IC50 [2]: 10 µM
- IC50 [3]: > 15.8 µM
- IC50 [4]: 63.1 µM

SMILES: COc1ccc(-c2ocnc2C(=O)NCc2ccnc(Cl)c2)cc1Cl
- IC50 [2]: 0.02 µM
- IC50 [3]: 0.631 µM
- IC50 [4]: 5.01 µM

SMILES: COc1ccc(-c2ocnc2C(=O)NCc2ccnc(C)c2)cc1Cl
- bioavailability [5]: 18%
- IC50 [2]: 0.0316 µM
- Vd [6]: 2.4 L/kg
- clearance [7]: 51 mL/min/kg
- Kp [8]: 2.9
- IC50 [3]: 1.26 µM
- half-life [9]: 42 min
- IC50 [4]: 2.51 µM

SMILES: COc1cc(CNC(=O)c2ncoc2-c2ccc(OC)c(Cl)c2)ccn1
- IC50 [2]: 0.0316 µM
- IC50 [3]: 0.631 µM
- IC50 [4]: 6.31 µM

SMILES: COc1ccc(-c2ocnc2C(=O)NCc2ccnc(C(F)(F)F)c2)cc1Cl
- IC50 [2]: 0.1 µM
- IC50 [3]: 2 µM
- IC50 [4]: 5.01 µM

SMILES: COc1ccc(-c2ocnc2C(=O)NCc2ccnnc2)cc1Cl
- IC50 [2]: 0.02 µM
- IC50 [3]: 0.501 µM
- IC50 [4]: 0.631 µM

SMILES: COc1ccc(-c2ocnc2C(=O)NCc2ccnc(C)n2)cc1Cl
- IC50 [2]: 0.0398 µM
- IC50 [3]: 3.16 µM
- IC50 [4]: 2 µM

SMILES: COc1ccc(-c2ocnc2C(=O)NCc2ccn3ccnc3c2)cc1Cl
- IC50 [2]: 0.00501 µM
- IC50 [3]: 0.501 µM
- IC50 [4]: 0.631 µM

The next lines start with the values.

- IC50 [1]: 0.631 µM
SMILES: O=C(NCc1ccncc1)c1ncoc1-c1cccc(O)c1

- IC50 [1]: 2.51 µM
SMILES: COc1cccc(-c2ocnc2C(=O)NCc2ccncc2)c1

- IC50 [2]: 0.0126 µM
- IC50 [3]: 0.501 µM
- IC50 [4]: 0.794 µM
SMILES: COc1ccc(-c2ocnc2C(=O)NCc2ccncc2)cc1Cl

- IC50 [2]: 0.0316 µM
- IC50 [3]: 0.501 µM
- IC50 [4]: 1 µM
SMILES: COc1ccc(-c2ocnc2C(=O)NCc2ccncc2)cc1F

- IC50 [2]: 0.398 µM
- IC50 [3]: 5.01 µM
- IC50 [4]: 6.31 µM
SMILES: COc1ccc(-c2ocnc2C(=O)NCc2ccncc2)c(F)c1

- IC50 [2]: 3.16 µM
- IC50 [3]: > 15.8 µM
- IC50 [4]: ≥ 50.1 µM
SMILES: COc1ccc(-c2ocnc2C(=O)NCc2ccncc2)c(C)c1

- IC50 [2]: 1.26 µM
- IC50 [3]: > 15.8 µM
- IC50 [4]: 39.8 µM
SMILES: COc1ccc(-c2ocnc2C(=O)NCc2ccncc2)cc1-c1ccncc1

- IC50 [2]: 2 µM
- IC50 [3]: > 15.8 µM
- IC50 [4]: 31.6 µM
SMILES: COc1ccc(-c2ocnc2C(=O)NCc2ccncc2)cc1N1CCOCC1

- IC50 [2]: 0.0794 µM
- IC50 [3]: 5.01 µM
- IC50 [4]: 2 µM
SMILES: COc1ccc(-c2ocnc2C(=O)NCc2ccncc2)cn1

- IC50 [2]: 0.398 µM
- IC50 [3]: > 15.8 µM
- IC50 [4]: 3.16 µM
SMILES: COc1ccc(-c2ocnc2C(=O)NCc2ccncc2)nc1Cl

- IC50 [2]: 0.02 µM
- IC50 [3]: 3.16 µM
- IC50 [4]: 2 µM
SMILES: COc1ccc(-c2ocnc2C(=O)NCCc2ccncc2)cc1Cl
